Here are results for two molecules from ChEMBL document CHEMBL4270612, “Discovery of dual GyrB/ParE inhibitors active against Gram-negative bacteria” (Eur J Med Chem, 2018).

Data set [1] deals with Pseudomonas aeruginosa. Kind of data set: Antibacterial activity against Pseudomonas aeruginosa ARC003 after 24 hrs by broth microdilution method. It counts as functional. The conditions noted are these: ARC003, 24 h. The gist of the method: (§1)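 Broth microdilution per CLSI. Bacterial suspension adjusted to 1×10^6 CFU/mL in cation-adjusted Mueller–Hinton broth and mixed 1:1 with 2-fold serial compound dilutions. Final DMSO 2.5% v/v. Plates incubated at 35 °C with shaking at 140 rpm for 24 h.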
A general note: Broth dilution looks for growth in wells or tubes with falling amounts of substance.

In data set [2] the test system is Pseudomonas aeruginosa. Description: Antibacterial activity against Pseudomonas aeruginosa ARC3504 after 24 hrs by broth microdilution method. It counts as functional. The conditions noted are these: ARC3504, 24 h. The gist of the method: as §1
Data set [3] concerns Pseudomonas aeruginosa. Kind of data set: Antibacterial activity against Pseudomonas aeruginosa ARC3505 after 24 hrs by broth microdilution method. The conditions noted are these: ARC3505, 24 h. The class given is functional. The gist of the method: as §1
The test system of data set [4] is Pseudomonas aeruginosa. Kind of data set: Antibacterial activity against Pseudomonas aeruginosa ARC3506 after 24 hrs by broth microdilution method. It counts as functional. The following applies: ARC3506, 24 h. In short, it runs like this: as §1
The subject of data set [5] is Pseudomonas aeruginosa. Description: Antibacterial activity against Pseudomonas aeruginosa ARC3509 after 24 hrs by broth microdilution method. The following applies: ARC3509, 24 h. It counts as functional. The gist of the method: as §1
Data set [6] concerns Pseudomonas aeruginosa. Description: Antibacterial activity against Pseudomonas aeruginosa ARC3606 after 24 hrs by broth microdilution method. The conditions noted are these: ARC3606, 24 h. The class given is functional. The gist of the method:
as §1

Data set [7] has as its system Pseudomonas aeruginosa. Description: Antibacterial activity against Pseudomonas aeruginosa ARC3607 after 24 hrs by broth microdilution method. The conditions noted are these: ARC3607, 24 h. The class given is functional. In short, it runs like this: as §1
For data set [8], the system named is Pseudomonas aeruginosa. Kind of data set: Antibacterial activity against Pseudomonas aeruginosa ARC3611 after 24 hrs by broth microdilution method. The following applies: ARC3611, 24 h. It counts as functional. In short, it runs like this:
as §1

In data set [9] the test system is Pseudomonas aeruginosa. Kind of data set: Antibacterial activity against Pseudomonas aeruginosa ARC3612 after 24 hrs by broth microdilution method. The conditions noted are these: ARC3612, 24 h. It counts as functional. The gist of the method: as §1
Data set [10] concerns Pseudomonas aeruginosa. Kind of data set: Antibacterial activity against Pseudomonas aeruginosa ARC3729 after 24 hrs by broth microdilution method. The conditions noted are these: ARC3729, 24 h. The class given is functional. The gist of the method:
as §1

In data set [11] the test system is Pseudomonas aeruginosa. Kind of data set: Antibacterial activity against Pseudomonas aeruginosa ARC3916 after 24 hrs by broth microdilution method. The class given is functional. The conditions noted are these: ARC3916, 24 h. In short, it runs like this: as §1
Data set [12] deals with Pseudomonas aeruginosa. Description: Antibacterial activity against Pseudomonas aeruginosa ARC4060 after 24 hrs by broth microdilution method. It counts as functional. The conditions noted are these: ARC4060, 24 h. The gist of the method: as §1
In data set [13] the test system is Acinetobacter baumannii. Description: Antibacterial activity against Acinetobacter baumannii ARC2674 after 24 hrs by broth microdilution method. The class given is functional. The following applies: ARC2674, 24 h. The gist of the method: as §1
The test system of data set [14] is Acinetobacter baumannii. Description: Antibacterial activity against Acinetobacter baumannii ARC2728 after 24 hrs by broth microdilution method. The following applies: ARC2728, 24 h. The class given is functional. In short, it runs like this:
as §1

Data set [15] relates to Acinetobacter baumannii. Kind of data set: Antibacterial activity against Acinetobacter baumannii ARC2779 after 24 hrs by broth microdilution method. The class given is functional. The conditions noted are these: ARC2779, 24 h. The gist of the method:
as §1

Data set [16] concerns Acinetobacter baumannii. Kind of data set: Antibacterial activity against Acinetobacter baumannii ARC2782 after 24 hrs by broth microdilution method. It counts as functional. The conditions noted are these: ARC2782, 24 h. In short, it runs like this: as §1
For data set [17], the system named is Acinetobacter baumannii. Kind of data set: Antibacterial activity against Acinetobacter baumannii ARC3485 after 24 hrs by broth microdilution method. It counts as functional. The following applies: ARC3485, 24 h. In short, it runs like this: as §1
Data set [18] relates to Acinetobacter baumannii. Kind of data set: Antibacterial activity against Acinetobacter baumannii ARC3486 after 24 hrs by broth microdilution method. It counts as functional. The conditions noted are these: ARC3486, 24 h. In short, it runs like this: as §1
Data set [19] relates to Acinetobacter baumannii. Kind of data set: Antibacterial activity against Acinetobacter baumannii ARC3489 after 24 hrs by broth microdilution method. The following applies: ARC3489, 24 h. It counts as functional. The gist of the method: as §1
In data set [20] the test system is Acinetobacter baumannii. Kind of data set: Antibacterial activity against Acinetobacter baumannii ARC3493 after 24 hrs by broth microdilution method. The class given is functional. The conditions noted are these: ARC3493, 24 h. The gist of the method: as §1
Data set [21] has as its system Acinetobacter baumannii. Description: Antibacterial activity against Acinetobacter baumannii ARC3495 after 24 hrs by broth microdilution method. The class given is functional. The following applies: ARC3495, 24 h. The gist of the method:
as §1

For data set [22], the system named is Acinetobacter baumannii. Kind of data set: Antibacterial activity against Acinetobacter baumannii ARC3513 after 24 hrs by broth microdilution method. It counts as functional. The conditions noted are these: ARC3513, 24 h. The gist of the method: as §1
In data set [23] the test system is Acinetobacter baumannii. Description: Antibacterial activity against Acinetobacter baumannii ARC3515 after 24 hrs by broth microdilution method. It counts as functional. The following applies: ARC3515, 24 h. The gist of the method:
as §1

Data set [24] relates to Acinetobacter baumannii. Kind of data set: Antibacterial activity against Acinetobacter baumannii ARC3657 after 24 hrs by broth microdilution method. The class given is functional. The following applies: ARC3657, 24 h. In short, it runs like this: as §1
Data set [25] concerns Acinetobacter baumannii. Kind of data set: Antibacterial activity against Acinetobacter baumannii ARC3658 after 24 hrs by broth microdilution method. The following applies: ARC3658, 24 h. It counts as functional. The gist of the method:
as §1

The subject of data set [26] is Acinetobacter baumannii. Description: Antibacterial activity against Acinetobacter baumannii ARC3659 after 24 hrs by broth microdilution method. The class given is functional. The following applies: ARC3659, 24 h. In short, it runs like this:
as §1

Data set [27] relates to Acinetobacter baumannii. Description: Antibacterial activity against Acinetobacter baumannii ARC3882 after 24 hrs by broth microdilution method. It counts as functional. The following applies: ARC3882, 24 h. In short, it runs like this: as §1
For data set [28], the target named is DNA gyrase subunit B (Escherichia coli, UniProt P0AES6). Description: Inhibition of Escherichia coli GyrB (1 to 220 residues) expressed in Escherichia coli BL21(DE3).
Data set [29] deals with DNA topoisomerase 4 subunit B (Escherichia coli K-12, UniProt P20083). Description: Inhibition of Escherichia coli ParE.
Sequence of DNA topoisomerase 4 subunit B (P20083 whole entry, the tested form may be a part): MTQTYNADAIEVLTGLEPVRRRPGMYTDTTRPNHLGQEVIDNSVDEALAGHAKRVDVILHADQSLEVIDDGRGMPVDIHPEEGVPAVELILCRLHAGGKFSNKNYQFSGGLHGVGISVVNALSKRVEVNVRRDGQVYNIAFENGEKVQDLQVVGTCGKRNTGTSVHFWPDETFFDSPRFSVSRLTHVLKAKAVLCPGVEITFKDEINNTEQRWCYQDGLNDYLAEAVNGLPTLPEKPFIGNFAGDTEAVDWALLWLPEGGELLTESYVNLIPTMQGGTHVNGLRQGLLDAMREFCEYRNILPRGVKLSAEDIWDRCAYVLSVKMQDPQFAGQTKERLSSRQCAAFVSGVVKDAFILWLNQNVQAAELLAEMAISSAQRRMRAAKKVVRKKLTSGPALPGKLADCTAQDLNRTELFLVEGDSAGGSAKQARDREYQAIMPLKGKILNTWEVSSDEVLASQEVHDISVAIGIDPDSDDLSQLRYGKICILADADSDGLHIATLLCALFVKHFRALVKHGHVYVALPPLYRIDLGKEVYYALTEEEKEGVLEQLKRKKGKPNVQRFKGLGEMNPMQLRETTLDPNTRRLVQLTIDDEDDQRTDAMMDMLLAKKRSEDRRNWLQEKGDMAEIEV
Data set [30] has as its system Escherichia coli. Kind of data set: Selectivity ratio of IC50 for Escherichia coli ParE to IC50 for Escherichia coli GyrB (1 to 220 residues) expressed in Escherichia coli BL21(DE3).
Data set [31] relates to Pseudomonas aeruginosa. Kind of data set: Antibacterial activity against Pseudomonas aeruginosa PAO1 after 24 hrs by broth microdilution method. The following applies: PAO1, 24 h. It counts as functional. In short, it runs like this: as §1
For data set [32], the system named is Pseudomonas aeruginosa. Kind of data set: Antibacterial activity against Pseudomonas aeruginosa harboring MexABCDXY deletion mutant after 24 hrs by broth microdilution method. The class given is functional. The gist of the method: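 Broth microdilution per CLSI. Bacterial suspensions adjusted to 1×10^6 CFU/mL in cation-adjusted Mueller–Hinton broth, mixed 1:1 with 2-fold serial compound dilutions (final DMSO 2.5% v/v). Incubation 35 °C, 140 rpm, 24 h.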

The test system of data set [33] is Escherichia coli. Kind of data set: Antibacterial activity against Escherichia coli after 24 hrs by broth microdilution method. It counts as functional. In short, it runs like this:
as §1

Data set [34] concerns Escherichia coli. Description: Antibacterial activity against tolC deficient Escherichia coli after 24 hrs by broth microdilution method. The class given is functional. In short, it runs like this: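 Broth microdilution per CLSI guidelines. Inoculum adjusted to 1×10^6 CFU/mL in cation-adjusted Mueller–Hinton broth, added 1:1 to 2-fold serial compound dilutions; final DMSO 2.5% v/v. Plates incubated 35 °C, 140 rpm, 24 h.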

The nature of data set [35]: Dissociation constant, pKa of compound by pH metric method. It counts as physicochemical. The gist of the method: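 Potentiometric (pH-metric) titration on an automated titrator, Gold Standard pH metric assay, run in triplicate.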

For orientation: MIC means the lowest concentration that inhibits growth of the organism. Low values mean greater potency, high ones weaker potency. As a reminder, the IC50 is the concentration that gives 50% inhibition. Broadly, the pKa is the negative logarithm of the acid dissociation constant. Higher therefore signals a weaker acid or stronger base.

The structures appear in SMILES notation. Values after ≈ are worked out from the molar mass of the structure shown.

On to `C[C@@H](O)[C@H]1C(=O)N2C(C(=O)O)=C(S[C@@H]3CN[C@H](C(=O)N(C)C)C3)[C@H](C)[C@H]12` [MEROPENEM], for which the MIC in data set [1] is 0.25 µg/mL (≈ 0.652 µM); in [2] it was 4 µg/mL (≈ 10.4 µM); in data set [3], 2 µg/mL (≈ 5.22 µM); in data set [4], 8 µg/mL (≈ 20.9 µM); in [5], 16 µg/mL (≈ 41.7 µM); in [6], 4 µg/mL (≈ 10.4 µM). Moreover, the MIC was found to be 8 µg/mL (≈ 20.9 µM) in data set [7]; 4 µg/mL (≈ 10.4 µM) in [8]; 32 µg/mL (≈ 83.4 µM) in [9]; 32 µg/mL (≈ 83.4 µM) in [10]; 32 µg/mL (≈ 83.4 µM) in data set [11]; 16 µg/mL (≈ 41.7 µM) in data set [12]. Besides, the MIC is 16 µg/mL (≈ 41.7 µM) in data set [13]; 0.25 µg/mL (≈ 0.652 µM) in data set [14]; 16 µg/mL (≈ 41.7 µM) in [15]; 16 µg/mL (≈ 41.7 µM) in [16]; 32 µg/mL (≈ 83.4 µM) in [17]; more than 64 µg/mL in data set [18]. Moreover, the MIC in [19] was 4 µg/mL (≈ 10.4 µM); in data set [20] it was more than 64 µg/mL; in data set [21], more than 64 µg/mL; in data set [22], 32 µg/mL (≈ 83.4 µM); in [23] it was 4 µg/mL (≈ 10.4 µM); in data set [24] it was 1 µg/mL (≈ 2.61 µM). The MIC was 32 µg/mL (≈ 83.4 µM) in data set [25], 16 µg/mL (≈ 41.7 µM) in data set [26] and more than 64 µg/mL in data set [27].
In the case of `CCNC(=O)Nc1cc(-c2nc(C(F)(F)F)cs2)c(-c2cncc(C(=O)O)c2)cn1`, the IC50 is 6 nM in [28] and 700 nM in data set [29]. Further, in data set [30], the Ratio IC50 turned out to be 100. The MIC in data set [31], in [32], in [33] and in data set [34] was more than 100 µg/mL in each case. In [35], the pKa worked out at 3.5.
